≈ marks a conversion by molar mass, not a printed value.
Assays:
Escherichia coli [1] = test: Minimum inhibitory concentration required to inhibit the activity of Escherichia coli UB1005; assay type: functional
How it was run: (§1)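 Agar dilution on Mueller-Hinton agar using 2-fold serial dilutions, giving final 128 to 0.0156 μg/mL (extended to 0.000977 μg/mL where needed). Inoculum was overnight broth culture diluted 100-fold, about 3×10^4 CFU/spot, applied by replicator. MIC read after overnight incubation at 36 °C.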

Serratia marcescens = test: The compound was tested in vitro for minimum inhibitory concentration against Serratia marcescens 1071; assay type: functional; how it was run: as §1
Escherichia coli [2] = test: The compound was tested in vitro for minimum inhibitory concentration against Escherichia coli 257; assay type: functional; how it was run: as §1
Escherichia coli [3] = test: The compound was tested in vitro for minimum inhibitory concentration against Escherichia coli TEM-1; assay type: functional; how it was run: as §1
Enterococcus faecalis = test: The compound was tested in vitro for minimum inhibitory concentration against Enterococcus faecalis ATCC 29212; assay type: functional; how it was run: as §1
Citrobacter freundii = test: The compound was tested in vitro for minimum inhibitory concentration against Citrobacter Freundii BS-16; assay type: functional; how it was run: as §1
Proteus mirabilis = test: The compound was tested in vitro for minimum inhibitory concentration against Proteus mirabilis 90; assay type: functional
How it was run: (§2)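 Proteus MICs by agar dilution on Mueller-Hinton medium containing 3% agar. Serial 2-fold dilutions gave final 128 to 0.0156 μg/mL (further to 0.000977 μg/mL). Inoculum was overnight broth diluted 100-fold, about 3×10^4 CFU/spot. Plates read after overnight incubation at 36 °C.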

Klebsiella pneumoniae = test: The compound was tested in vitro for minimum inhibitory concentration against Klebsiella pneumoniae A; assay type: functional; how it was run: as §1
Enterobacter cloacae = test: The compound was tested in vitro for minimum inhibitory concentration against Enterobacter cloacae P99; assay type: functional
Staphylococcus aureus [4] = test: The compound was tested in vitro for minimum inhibitory concentration against Staphylococcus aureus 753; assay type: functional; how it was run: as §1
Escherichia coli [5] = test: Minimum inhibitory concentration required to inhibit the activity of Escherichia coli ATCC 25922; assay type: functional; how it was run: as §1
Escherichia coli [6] = test: Inhibitory activity on replicative DNA biosynthesis in Escherichia coli H560 (permeabilised cells); assay type: functional, organism-based
How it was run: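 E. coli H560 cells permeabilized with toluene. ATP-dependent incorporation of [3H]thymidine into trichloroacetic acid-insoluble material was measured. IC50 taken as the concentration giving 50% inhibition.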

Pseudomonas aeruginosa [7] = test: The compound was tested in vitro for minimum inhibitory concentration against Pseudomonas aeruginosa 8780; assay type: functional; how it was run: as §1
Staphylococcus aureus [8] = test: The compound was tested in vitro for minimum inhibitory concentration against Staphylococcus aureus smith; assay type: functional; how it was run: as §1
Streptococcus pyogenes = test: The compound was tested in vitro for minimum inhibitory concentration against Streptococcus pyogenes; assay type: functional
How it was run: (§3)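 Streptococci tested by agar dilution on brain heart infusion agar with 20 units/mL bovine liver catalase. Final drug range 128 to 0.0156 μg/mL by 2-fold steps, extended to 0.000977 μg/mL when required. Inoculum about 3×10^4 CFU/spot from overnight broth diluted 100-fold. MIC after overnight incubation at 36 °C.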

Staphylococcus aureus [9] = test: The compound was tested in vitro for minimum inhibitory concentration against Staphylococcus aureus 67-0; assay type: functional; how it was run: as §1
Pseudomonas aeruginosa [10] = test: The compound was tested in vitro for minimum inhibitory concentration against Pseudomonas aeruginosa 18S/H; assay type: functional; how it was run: as §1
Streptococcus pneumoniae = test: The compound was tested in vitro for minimum inhibitory concentration against Streptococcus pneumoniae 6301; assay type: functional; how it was run: as §3
Proteus vulgaris = test: The compound was tested in vitro for minimum inhibitory concentration against Proteus vulgaris 1028 BC; assay type: functional; how it was run: as §2
Micrococcus luteus = test: The compound was tested in vitro for minimum inhibitory concentration against Micrococcus luteus ATCC 9341; assay type: functional; how it was run: as §1
Escherichia coli [11] = test: The compound was tested in vitro for minimum inhibitory concentration against Escherichia coli ATCC 25922; assay type: functional; how it was run: as §1
Escherichia coli [12] = test: The compound was evaluated for the inhibition of [14C]- Pen G binding to Escherichia coli UB1005 penicillin-binding protein 3 60 kDa.
How it was run: (§4)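 Membranes from sonicated E. coli UB1005 were solubilized. Binding to penicillin-binding proteins was measured as inhibition of [14C]penicillin G binding.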

Escherichia coli [13] = test: Minimum inhibitory concentration for inhibition of [14C]- Pen G binding to Escherichia coli UB1005; assay type: functional; how it was run: as §4
Escherichia coli [14] = test: The compound was evaluated for the inhibition of [14C]- Pen G binding to Escherichia coli UB1005 penicillin-binding protein 1a 90 kDa.; how it was run: as §4
Escherichia coli [15] = test: The compound was evaluated for the inhibition of [14C]- Pen G binding to Escherichia coli UB1005 penicillin-binding protein 2 66 kDa.; how it was run: as §4
Escherichia coli [16] = test: The compound was evaluated for the inhibition of [14C]- Pen G binding to Escherichia coli UB1005 penicillin-binding protein 1b 90 kDa.; how it was run: as §4

Row | Compound | MIC (Escherichia coli [1]) [µg/mL] | MIC (Serratia marcescens) [µg/mL] | MIC (Escherichia coli [2]) [µg/mL] | MIC (Escherichia coli [3]) [µg/mL] | MIC (Enterococcus faecalis) [µg/mL] | MIC (Citrobacter freundii) [µg/mL] | MIC (Proteus mirabilis) [µg/mL] | MIC (Klebsiella pneumoniae) [µg/mL] | MIC (Enterobacter cloacae) [µg/mL] | MIC (Staphylococcus aureus [4]) [µg/mL] | MIC (Escherichia coli [5]) [µg/mL] | IC50 (Escherichia coli [6]) [µg/mL] | MIC (Pseudomonas aeruginosa [7]) [µg/mL] | MIC (Staphylococcus aureus [8]) [µg/mL] | MIC (Streptococcus pyogenes) [µg/mL] | MIC (Staphylococcus aureus [9]) [µg/mL] | MIC (Pseudomonas aeruginosa [10]) [µg/mL] | MIC (Streptococcus pneumoniae) [µg/mL] | MIC (Proteus vulgaris) [µg/mL] | MIC (Micrococcus luteus) [µg/mL] | also measured
1 | O=C(O)C1=C(COC(=O)N2CCN(c3cc4c(cc3F)c(=O)c(C(=O)O)cn4C3CC3)CC2)CS[C@@H]2[C@H](NC(=O)C(O)c3ccccc3)C(=O)N12 (stereo not given in full) | 1 (≈ 1.39 µM) | 0.125 (≈ 0.173 µM) | 0.031 (≈ 0.043 µM) | 0.031 (≈ 0.043 µM) | 4 (≈ 5.54 µM) | 0.031 (≈ 0.043 µM) | 0.25 (≈ 0.346 µM) | 0.063 (≈ 0.0873 µM) | < 0.016 | 0.5 (≈ 0.693 µM) | 0.03 (≈ 0.0416 µM) | 4 (≈ 5.54 µM) | 1 (≈ 1.39 µM) | 0.25 (≈ 0.346 µM) | < 0.016 | 2 (≈ 2.77 µM) | 0.5 (≈ 0.693 µM) | 0.031 (≈ 0.043 µM) | 0.063 (≈ 0.0873 µM) | 0.031 (≈ 0.043 µM) | MIC (Escherichia coli [11]): 0.031 µg/mL (≈ 0.043 µM)
2 | Nc1nc(/C(=N/OCC(=O)O)C(=O)N[C@@H]2C(=O)N3C(C(=O)O)=C(COC(=O)N4CCN(c5cc6c(cc5F)c(=O)c(C(=O)O)cn6C5CC5)CC4)CS[C@H]23)cs1 | 1 (≈ 1.23 µM) | 0.25 (≈ 0.307 µM) | 0.031 (≈ 0.038 µM) | 0.063 (≈ 0.0773 µM) | 1 (≈ 1.23 µM) | 0.125 (≈ 0.153 µM) | 0.125 (≈ 0.153 µM) | 0.125 (≈ 0.153 µM) | 0.063 (≈ 0.0773 µM) | 4 (≈ 4.91 µM) | 0.03 (≈ 0.0368 µM) | 1.7 (≈ 2.09 µM) | 1 (≈ 1.23 µM) | 0.5 (≈ 0.614 µM) | 0.063 (≈ 0.0773 µM) | 4 (≈ 4.91 µM) | 1 (≈ 1.23 µM) | 0.125 (≈ 0.153 µM) | 0.125 (≈ 0.153 µM) | 0.5 (≈ 0.614 µM) | Inhibitory concentration (Escherichia coli [12]): < 0.1 µg/mL; MIC (Escherichia coli [13]): 1 µg/mL (≈ 1.23 µM); Inhibitory concentration (Escherichia coli [14]): 100 µg/mL; Inhibitory concentration (Escherichia coli [15]): > 100 µg/mL; Inhibitory concentration (Escherichia coli [16]): 10 µg/mL; MIC (Escherichia coli [11]): 0.031 µg/mL (≈ 0.038 µM)
3 | O=C(COc1ccccc1)N[C@@H]1C(=O)N2C(C(=O)O)=C(COC(=O)N3CCN(c4cc5c(cc4F)c(=O)c(C(=O)O)cn5C4CC4)CC3)CS[C@H]12 | 2 (≈ 2.77 µM) | 0.25 (≈ 0.346 µM) | 0.063 (≈ 0.0873 µM) | 0.063 (≈ 0.0873 µM) | 4 (≈ 5.54 µM) | 0.063 (≈ 0.0873 µM) | 0.125 (≈ 0.173 µM) | 0.25 (≈ 0.346 µM) | 0.031 (≈ 0.043 µM) | 4 (≈ 5.54 µM) | 0.06 (≈ 0.0831 µM) | 4.2 (≈ 5.82 µM) | 1 (≈ 1.39 µM) | 0.25 (≈ 0.346 µM) | 0.031 (≈ 0.043 µM) | 4 (≈ 5.54 µM) | 0.5 (≈ 0.693 µM) | 0.031 (≈ 0.043 µM) | 0.125 (≈ 0.173 µM) | 0.031 (≈ 0.043 µM) | Inhibitory concentration (Escherichia coli [12]): > 100 µg/mL; MIC (Escherichia coli [13]): 2 µg/mL (≈ 2.77 µM); Inhibitory concentration (Escherichia coli [14]): > 100 µg/mL; Inhibitory concentration (Escherichia coli [15]): > 100 µg/mL; Inhibitory concentration (Escherichia coli [16]): > 100 µg/mL; MIC (Escherichia coli [11]): 0.063 µg/mL (≈ 0.0873 µM)

More lines, main results first:

Row | MIC (Escherichia coli [1]) [µg/mL] | MIC (Serratia marcescens) [µg/mL] | MIC (Escherichia coli [2]) [µg/mL] | MIC (Escherichia coli [3]) [µg/mL] | MIC (Enterococcus faecalis) [µg/mL] | MIC (Citrobacter freundii) [µg/mL] | MIC (Proteus mirabilis) [µg/mL] | MIC (Klebsiella pneumoniae) [µg/mL] | MIC (Enterobacter cloacae) [µg/mL] | MIC (Staphylococcus aureus [4]) [µg/mL] | MIC (Escherichia coli [5]) [µg/mL] | IC50 (Escherichia coli [6]) [µg/mL] | MIC (Pseudomonas aeruginosa [7]) [µg/mL] | MIC (Staphylococcus aureus [8]) [µg/mL] | MIC (Streptococcus pyogenes) [µg/mL] | MIC (Staphylococcus aureus [9]) [µg/mL] | MIC (Pseudomonas aeruginosa [10]) [µg/mL] | MIC (Streptococcus pneumoniae) [µg/mL] | MIC (Proteus vulgaris) [µg/mL] | MIC (Micrococcus luteus) [µg/mL] | Compound | also measured
4 | 1 (≈ 1.53 µM) | 0.125 (≈ 0.191 µM) | 0.063 (≈ 0.0962 µM) | 0.063 (≈ 0.0962 µM) | 4 (≈ 6.11 µM) | 0.063 (≈ 0.0962 µM) | 0.5 (≈ 0.764 µM) | 0.125 (≈ 0.191 µM) | < 0.016 | 1 (≈ 1.53 µM) | 0.06 (≈ 0.0917 µM) | 1 (≈ 1.53 µM) | 1 (≈ 1.53 µM) | 0.25 (≈ 0.382 µM) | 0.031 (≈ 0.0474 µM) | 2 (≈ 3.06 µM) | 0.5 (≈ 0.764 µM) | 0.031 (≈ 0.0474 µM) | 0.031 (≈ 0.0474 µM) | 0.125 (≈ 0.191 µM) | N#CCC(=O)N[C@@H]1C(=O)N2C(C(=O)O)=C(COC(=O)N3CCN(c4cc5c(cc4F)c(=O)c(C(=O)O)cn5C4CC4)CC3)CS[C@H]12 | Inhibitory concentration (Escherichia coli [12]): 100 µg/mL; MIC (Escherichia coli [13]): 1 µg/mL (≈ 1.53 µM); Inhibitory concentration (Escherichia coli [14]): > 100 µg/mL; Inhibitory concentration (Escherichia coli [15]): > 100 µg/mL; Inhibitory concentration (Escherichia coli [16]): > 100 µg/mL; MIC (Escherichia coli [11]): 0.063 µg/mL (≈ 0.0962 µM)
5 | 1 (≈ 1.13 µM) | 0.125 (≈ 0.141 µM) | 0.063 (≈ 0.0709 µM) | 0.063 (≈ 0.0709 µM) | 4 (≈ 4.5 µM) | 0.063 (≈ 0.0709 µM) | 1 (≈ 1.13 µM) | 0.125 (≈ 0.141 µM) | 0.031 (≈ 0.0349 µM) | 1 (≈ 1.13 µM) | 0.06 (≈ 0.0675 µM) | 9 (≈ 10.1 µM) | 2 (≈ 2.25 µM) | 0.5 (≈ 0.563 µM) | 0.063 (≈ 0.0709 µM) | 4 (≈ 4.5 µM) | 1 (≈ 1.13 µM) | 0.031 (≈ 0.0349 µM) | 0.063 (≈ 0.0709 µM) | 0.125 (≈ 0.141 µM) | CCN1CCN(C(=O)NC(C(=O)N[C@@H]2C(=O)N3C(C(=O)O)=C(COC(=O)N4CCN(c5cc6c(cc5F)c(=O)c(C(=O)O)cn6C5CC5)CC4)CS[C@H]23)c2ccccc2)C(=O)C1=O (stereo not given in full) | Inhibitory concentration (Escherichia coli [12]): 0.5 µg/mL; MIC (Escherichia coli [13]): 1 µg/mL (≈ 1.13 µM); Inhibitory concentration (Escherichia coli [14]): 10 µg/mL; Inhibitory concentration (Escherichia coli [15]): > 100 µg/mL; Inhibitory concentration (Escherichia coli [16]): 10 µg/mL; MIC (Escherichia coli [11]): 0.063 µg/mL (≈ 0.0709 µM)

From ChEMBL document CHEMBL1125212, “Dual-action cephalosporins: cephalosporin 3'-quinolone carbamates” (J Med Chem, 1991)
